From ChEMBL document CHEMBL1142921, “Synthesis of DL-standishinal and its related compounds for the studies on structure-activity relationship of inhibitory activity against aromatase” (Bioorg Med Chem, 2007)

Assays:
Details in all cases: 0.5 h
Aromatase [1] = target: T1, Aromatase (Homo sapiens, UniProt P11511); assay: Inhibition of human recombinant aromatase at 10 uM after 30 mins relative to control
T1 sequence (P11511 whole entry): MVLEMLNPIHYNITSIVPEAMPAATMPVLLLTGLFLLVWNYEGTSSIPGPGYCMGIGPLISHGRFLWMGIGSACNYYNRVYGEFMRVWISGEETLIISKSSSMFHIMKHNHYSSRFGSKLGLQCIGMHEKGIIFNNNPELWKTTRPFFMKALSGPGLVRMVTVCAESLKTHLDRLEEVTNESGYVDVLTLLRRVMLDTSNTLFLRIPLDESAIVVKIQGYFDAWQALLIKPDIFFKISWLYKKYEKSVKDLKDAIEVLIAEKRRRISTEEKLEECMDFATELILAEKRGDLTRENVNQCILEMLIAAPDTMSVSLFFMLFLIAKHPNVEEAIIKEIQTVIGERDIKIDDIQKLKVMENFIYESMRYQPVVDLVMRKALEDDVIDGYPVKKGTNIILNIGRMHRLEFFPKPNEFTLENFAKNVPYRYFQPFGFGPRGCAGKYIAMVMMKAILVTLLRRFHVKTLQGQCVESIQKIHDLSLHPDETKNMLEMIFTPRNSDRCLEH
Method in brief: (§1)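 Human recombinant aromatase (CYP19) expressed in insect cells via baculovirus; fluorogenic substrate methoxy-4-trifluoromethylcoumarin, 3 µM in the reaction. Compounds in acetone, serially diluted 1:3 in NADPH-cofactor buffer. Reaction started with prewarmed enzyme–substrate mix, 30 min at 37 °C. Fluorescence read at 409 nm excitation / 530 nm emission. Blank lacks enzyme. Inhibition as % of no-inhibitor control; mean ± SD, n = 4; Student t test.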

Aromatase [2] = target: T1, Aromatase; assay: Inhibition of human recombinant aromatase at 3 uM after 30 mins relative to control; method in brief: as §1
Aromatase [3] = target: T1, Aromatase; assay: Inhibition of human recombinant aromatase at 1 uM after 30 mins relative to control; method in brief: as §1
Aromatase [4] = target: T1, Aromatase; assay: Inhibition of human recombinant aromatase at 300 nM after 30 mins relative to control; method in brief: as §1

CC(C)c1cc(C=O)c([C@@]2(C)CCCC(C)(C)[C@@H]2C=O)cc1O
inhibition at 10 µM (Aromatase [1]): 9.2% | inhibition at 3 µM (Aromatase [2]): 3.3% | inhibition at 1 µM (Aromatase [3]): < 0% | inhibition at 0.3 µM (Aromatase [4]): 5.9%

COc1cc2c(cc1C(C)C)C(=O)C[C@H]1C(C)(C)CCC[C@]21C
inhibition at 10 µM (Aromatase [1]): 19.8% | inhibition at 3 µM (Aromatase [2]): 6.7% | inhibition at 1 µM (Aromatase [3]): 18.1% | inhibition at 0.3 µM (Aromatase [4]): < 0%

COc1cc2c(cc1C(C)C)C=C[C@@H]1C(C)(C)CCC[C@]21C
inhibition at 10 µM (Aromatase [1]): 19.8% | inhibition at 3 µM (Aromatase [2]): 18.6% | inhibition at 1 µM (Aromatase [3]): 19.7% | inhibition at 0.3 µM (Aromatase [4]): 16.2%

COc1cc2c(cc1C(C)C)CC[C@H]1C(C)(C)CCC[C@]21C
inhibition at 10 µM (Aromatase [1]): 4.8% | inhibition at 3 µM (Aromatase [2]): 4.1% | inhibition at 1 µM (Aromatase [3]): 2.2% | inhibition at 0.3 µM (Aromatase [4]): 9%

COc1cc2c(cc1C(C)C)CC[C@@H]1C(C)(C)CCC[C@]21C
inhibition at 10 µM (Aromatase [1]): 19.7% | inhibition at 3 µM (Aromatase [2]): 18.4% | inhibition at 1 µM (Aromatase [3]): 15.9% | inhibition at 0.3 µM (Aromatase [4]): 15.2%

N#Cc1ccc(C(c2ccc(C#N)cc2)n2cncn2)cc1 [LETROZOLE]
inhibition at 10 µM (Aromatase [1]): 92.5% | inhibition at 3 µM (Aromatase [2]): 83.8% | inhibition at 1 µM (Aromatase [3]): 91.1% | inhibition at 0.3 µM (Aromatase [4]): 89.3%

CC(C)c1cc(C=O)c2c(c1O)[C@H](O)[C@H]1C(C)(C)CCC[C@]21C [STANDISHINAL]
inhibition at 10 µM (Aromatase [1]): 23.7% | inhibition at 3 µM (Aromatase [2]): 6.7% | inhibition at 1 µM (Aromatase [3]): 10.3% | inhibition at 0.3 µM (Aromatase [4]): 1.1%

COc1cc2c(cc1C(C)C)C(=O)C[C@@H]1C(C)(C)CCC[C@]21C
inhibition at 10 µM (Aromatase [1]): 19.5% | inhibition at 3 µM (Aromatase [2]): 23.9% | inhibition at 1 µM (Aromatase [3]): 28.7% | inhibition at 0.3 µM (Aromatase [4]): 20.7%

CC(=O)N1CCN(c2ccc(OC[C@H]3CO[C@](Cn4ccnc4)(c4ccc(Cl)cc4Cl)O3)cc2)CC1 [KETOCONAZOLE]
inhibition at 10 µM (Aromatase [1]): 87.9% | inhibition at 3 µM (Aromatase [2]): 87.5% | inhibition at 1 µM (Aromatase [3]): 84.2% | inhibition at 0.3 µM (Aromatase [4]): 81.7%

CC(C)c1cc(C=O)c([C@@]2(C)CCCC(C)(C)[C@H]2C=O)cc1O
inhibition at 10 µM (Aromatase [1]): 25.1% | inhibition at 3 µM (Aromatase [2]): 24.9% | inhibition at 1 µM (Aromatase [3]): 24.5% | inhibition at 0.3 µM (Aromatase [4]): 22.2%
